Assay outcomes as filed in PubChem BioAssay.
Most compounds without a hit are left out; they make up all but 6.4% or so of the library.
WT yeast gro inh – growth inhibition of WT yeast, mitochondrial fusion screen; mitochondrial fusion phenotypic screen, WT strain; inhibition, % at 10 µM; hit rate 2.1% among 190,000; AID 1362; in the data active means inhibition above about 58%; tested in S. cerevisiae
CHOP inh – CHOP inhibition in unfolded protein response. CHO-K1 CHOP-promoter luciferase, tunicamycin-induced, 15-18 h. inhibition, % at 10 µM. hit rate 3.8% among 220,000. AID 2732;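 active means compounds that reduced the stress-induced luciferase reporter signal by more than about 70% of percent inhibition, limit read from the data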;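 further: 0% = tunicamycin plus vehicle and 100% = wells without tunicamycin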
GRIN3A LBD mod – NR3A (human) ligand-binding domain modulation; NR3A LBD differential scanning fluorimetry, Tm shift; 0% = protein alone, 100% = glycine-bound protein; Tm shift relative to glycine control, % at 25 µM; hit rate 2.5% among 340,000;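 active means melting temperature shift of at least 10% of the positive control shift, at one fixed dose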
EBV gp42 block – inhibitors of Epstein-Barr virus glycoprotein 42. Q1HVG2. Fluorescence polarization binding assay, mP read-out. inhibition, % (tested at 21.74 µM). hit rate 0.42% among 220,000. AID 1085; in the data active means inhibition above about 50%
Target sequence (Q1HVG2 whole entry, looked up): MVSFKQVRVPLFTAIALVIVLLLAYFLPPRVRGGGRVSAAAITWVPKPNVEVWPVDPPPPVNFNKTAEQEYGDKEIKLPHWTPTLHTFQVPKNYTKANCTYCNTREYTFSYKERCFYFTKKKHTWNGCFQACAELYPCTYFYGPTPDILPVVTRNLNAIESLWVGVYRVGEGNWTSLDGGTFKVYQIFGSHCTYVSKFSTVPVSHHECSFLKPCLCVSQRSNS
TbMetRS inhib – blocks T. brucei methionyl-tRNA synthetase activity | hit rate 0.4% among 360,000 | AID 624268 | purified T. brucei MetRS, ATP depletion, Kinase-Glo luminescence | inhibition, % at 11.9 µM;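 active means inhibition above a per-plate cutoff of the control wells' mean inhibition plus 3 SD, cut at about 5.5% in these data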;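 further: 0% = DMSO wells median and 100% = median of wells with control inhibitor compound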
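Assay system: T. brucei methionyl-tRNA synthetase, purified | Medium: HEPES buffer with MgCl2, KCl, DTT, spermine, BSA, pyrophosphatase | Compound: 11.9 µM single point | Incubation: 15 min enzyme-compound preincubation, 2 h reaction, 10 min detection, 25 °C | Measured by: Kinase-Glo luciferase luminescence reporting remaining unconsumed ATP | Measure: % inhibition normalized to control-well medians | Replication: Singlicate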
MPTP block – blocks calcium-induced mitochondrial swelling; hit rate 1.4% among 360,000; inhibition, % at 10 µM; isolated mouse mitochondria, Ca2+ swelling absorbance, 30 min;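 active means inhibition of 50% or more, scaled per plate between neutral and stimulator controls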;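 further: 0% = DMSO wells given calcium and 100% = 1 mM EGTA wells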
CHOP inh conf – confirmation of CHOP induction inhibitors. shares compounds with CHOP inh. CHO-CHOP promoter luciferase reporter, tunicamycin-induced, luminescence. inhibition, % at 10 µM. hit rate 45% among 2,100. AID 504437;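 active means mean of three repeat readings of reporter signal inhibition above a set limit, cut at about 70% in these data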;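 further: 0% = tunicamycin plus vehicle and 100% = wells lacking tunicamycin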
Rh123 counter – Rhodamine 123 counter-screen of mitochondrial pore hits; hit rate 78% among 5,000; shares compounds with MPTP block; AID 624504; isolated mitochondria, membrane potential, Rhodamine 123 fluorescence; inhibition, % at 10 µM; in the data active means inhibition above about 22%;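 further: 0% = DMSO vehicle and 100% = positive control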
Active calls of the source: *; nt = no result shown.

SMILES	WT yeast gro inh	CHOP inh	GRIN3A LBD mod	EBV gp42 block	TbMetRS inhib	MPTP block	CHOP inh conf	others
CC[n+]1c(/C=C2\Sc3ccccc3N2C)ccc2cccc(C)c21	64	104*	-3	-99	0	106*	110*	Rh123 counter=100*
COc1ccc(/C=C2\SC(=N)N(c3ccc(F)cc3)C2=O)cc1OC	25	102*	-1	-16	1	-3	-73
COc1ccc(NC(=O)c2[nH]c(C)c(C(C)=O)c2C)cc1S(=O)(=O)N1CCOCC1	-6	13	-3	-12	0	-4	nt
Cc1ccc2ncnc(NCCCN3CCOCC3)c2c1	-4	23	-2	3	0	1	nt
CS(=O)(=O)c1nc(-c2ccco2)cc(C(F)(F)F)n1	31	111*	nt	-10	nt	nt	122*
Cc1cc(C(=O)N/N=C/c2ccc(-c3cccc(Cl)c3Cl)o2)n[nH]1	11	101*	13*	-66	0	7	73*
CCc1ccc(CN/C=C/C(=O)c2ccc(Br)cc2)cc1	51	104*	-11	-10	-1	1	-26
CN1CCN(/N=C/c2ccc(N(c3ccccc3)c3ccccc3)cc2)CC1	95	105*	-1	10	1	81*	-17	Rh123 counter=-15
COc1cc(OC)cc(-c2nc3ccccc3c(=O)n2OC(=O)c2ccc(Br)cc2)c1	-7	106*	-2	3	0	39	112*
Nc1c(C(=O)N/N=C/c2ccc(F)cc2)oc2nc(-c3ccccc3)cc(-c3ccco3)c12	nt	101*	2	-48	-1	2	-2
CCOC(=O)[C@@H]1[C@H]2COc3ccccc3[C@@H]2N2C(=O)N(c3ccc(C(F)(F)F)cc3)C(=O)[C@@]12C	nt	nt	-1	nt	0	-1	nt
CCc1ccc(-c2cc(C(=O)N3N=C(C(F)F)CC3(O)C(F)F)c3ccccc3n2)cc1 (stereo not given)	80*	110*	22*	13	-1	84*	113*	Rh123 counter=83*
CCOC(=O)c1c(-c2ccccc2)nnn1-c1nc(OCC)nc(N2CCCCC2)n1	-13	101*	-1	-2	-1	0	62
COc1ccc(C(=O)NCC(=O)Nc2cccc(S(=O)(=O)N3CCCC3)c2)cc1	nt	nt	-1	nt	0	2	nt
Oc1ccc(/C=N/N2CCN(C3c4ccccc4-c4ccccc43)CC2)c(O)c1	98*	100*	11*	-5	0	3	112*
COc1ccc(S(=O)(=O)N(CC(=O)N/N=C/c2cccs2)c2ccc(C)cc2)cc1OC	-6	15	-8	-12	1	1	nt
CC(C)(C)c1ccc(OCC(=O)N/N=C/C2CC=CCC2)cc1 (stereo not given)	-4	99*	-2	-3	0	0	99*
O=C(NCc1nc(-c2ccc(C(F)(F)F)cc2)no1)Nc1cc(Cl)cc(Cl)c1	nt	102*	33*	-11	-1	84*	109*	Rh123 counter=70*
CCOC(=O)N1CCC(N2C(=O)c3ccc(C(=O)O)cc3C2=O)CC1	-17	20	5	1	0	-3	nt
CCC(C)NC(=O)Cn1cnc([N+](=O)[O-])c1 (stereo not given)	-9	-14	0	-12	-1	0	nt
O=C(Nc1cccc(F)c1)N(Cc1ccc(Cl)cc1)CC(O)C(F)(F)F (stereo not given)	71*	109*	1	6	-1	12	104*
CN(Cc1ccccn1)Cc1nc(COc2ccccc2)no1	-6	5	0	-9	0	0	nt
CCOC(=O)C1=C(O)/C(=C/c2ccc(CNC(=O)C(=O)Nc3ccc(C)cc3)o2)N=C1C	-7	106*	-2	-19	0	1	109*
Cc1nnc(Nc2ccc(O)cc2)[nH]c1=O	-8	-8	-2	-8	1	-1	nt
COC(=O)/C=C/S(=O)(=O)c1ccc(NC(C)=O)cc1	2	nt	2	-13	-1	-2	64
SMILES	WT yeast gro inh	CHOP inh	GRIN3A LBD mod	EBV gp42 block	TbMetRS inhib	MPTP block	CHOP inh conf	others
CCOC1=C2[C@H](c3ccc(C)cc3)N(S(=O)(=O)c3ccc(C)cc3)C[C@H]2n2c(=O)n(-c3ccccc3)c(=O)n2C1	nt	nt	nt	nt	0	1	nt
CCc1nc2ccccc2c2nc3ccccc3n12	11	-5	-5	-4	0	0	nt
Cc1ccc2cccc(OCC(=O)Nc3ccc4c(c3)OCO4)c2n1	11	5	0	-1	-1	0	nt
O=C(CSc1nc2ccc([N+](=O)[O-])cc2s1)c1ccc2ccccc2c1	nt	24	-7	1	-1	2	nt
NC(=O)c1ccc(NCCc2cccs2)cc1	nt	nt	nt	nt	-1	0	nt
Cn1c(=O)c(C(=O)c2ccccc2)c(O)c2ccccc21	nt	nt	1	nt	-1	0	nt
O=C(/C=C/c1cccc(F)c1)OCC(=O)N1CCCC1	nt	nt	-1	nt	0	1	nt
Cc1ccccc1C(=O)NNC(=S)NC(=O)c1ccc(Cl)cc1Cl	-9	96*	-13	-10	0	76*	12	Rh123 counter=5
Cc1cc(C2=NNC(=NC3CC3)SC2)c(C)n1-c1ccccc1F	-4	105*	-4	-13	-1	13	125*
CN(CCc1ccccn1)C(=O)CCc1nnc(CCCc2ccccc2)o1	-19	8	-1	2	-1	5	nt
CC(C)C[C@H](NC(=O)OC(C)(C)C)c1nnc(SCC(=O)Nc2ccc(Br)cc2)o1	1	100*	-1	-8	1	66*	132*	Rh123 counter=70*
Cc1cc(C(=O)Nc2cccc3ncccc23)no1	3	14	0	-10	0	1	nt
CCOC(=O)c1sc(NC(=O)Nc2ccccc2F)nc1C	4	102*	-5	5	1	58*	44	Rh123 counter=68*
CCc1nnc(NS(=O)(=O)c2ccc(NC(=S)NC(=O)/C=C/c3ccc(C(C)C)cc3)cc2)s1	14	105*	15*	42	0	66*	118*	Rh123 counter=42*
Cc1ccc2nc(NC(=O)C3CCN(S(=O)(=O)c4cc([N+](=O)[O-])ccc4Cl)CC3)sc2c1	5	97*	5	4	-1	97*	89*	Rh123 counter=69*
O=C(CCCN1C(=O)/C(=C/c2cccs2)SC1=S)Nc1cccc(C(=O)O)c1	3	16	-2	-1	0	2	nt
O=C(NCc1ccc2c(c1)OCO2)c1cc(Cl)ccc1Cl	nt	nt	8	nt	0	2	nt
CCN(CC(=O)NC1CCS(=O)(=O)C1)S(=O)(=O)c1cccc(C(C)=O)c1 (stereo not given)	7	-10	0	-14	0	-4	nt
Cc1ccc(N=Cc2cc3c(cc2O)OC(N)=C(C#N)C3c2ccccc2)cc1 (stereo not given)	14	99*	12*	-70	2	25	82*
Cc1ccc(NC(=O)c2c(O)c3ccccc3n(C)c2=O)nc1	8	97*	2	-3	-2	1	-10
